The text below walks through data of ChEMBL document CHEMBL1125533, “Novel 1-(pyridylphenyl)-1-phenyl-2-imidazolylethanols with topical antiinflammatory activity” (J Med Chem, 1992).

Series [1] relates to Mus musculus. Kind of series: In vivo inhibitory activity in a phorbol myristyl acetate (PMA) ear edema model at a dose of 100 ug/ear. Type of series: functional. In outline:
(§1)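 Mouse ear edema, topical: inflammation induced by PMA, A23187 or arachidonic acid on one ear, with the unchallenged ear as control. Mice were killed by cervical dislocation at set times after challenge, and 6 mm punches were weighed. Edema = challenged minus unchallenged punch weight. Percent inhibition = [(C−T)/C]×100 at 100 μg/ear. Duplicate separate experiments, 10 animals per group. Student's t test.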

Series [2] is described as follows: Partition coefficient (logP). Type of series: physicochemical. The settings on record: octanol/water. In outline: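 log P estimated from reversed-phase HPLC retention time. Calibration curve built from shake-flask octanol/water log P values of eight pyridines. Log RT vs log P was linear.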
Series [3] has as its target T1, Polyunsaturated fatty acid 5-lipoxygenase (Rattus norvegicus, UniProt P12527).
T1 sequence (P12527 whole entry): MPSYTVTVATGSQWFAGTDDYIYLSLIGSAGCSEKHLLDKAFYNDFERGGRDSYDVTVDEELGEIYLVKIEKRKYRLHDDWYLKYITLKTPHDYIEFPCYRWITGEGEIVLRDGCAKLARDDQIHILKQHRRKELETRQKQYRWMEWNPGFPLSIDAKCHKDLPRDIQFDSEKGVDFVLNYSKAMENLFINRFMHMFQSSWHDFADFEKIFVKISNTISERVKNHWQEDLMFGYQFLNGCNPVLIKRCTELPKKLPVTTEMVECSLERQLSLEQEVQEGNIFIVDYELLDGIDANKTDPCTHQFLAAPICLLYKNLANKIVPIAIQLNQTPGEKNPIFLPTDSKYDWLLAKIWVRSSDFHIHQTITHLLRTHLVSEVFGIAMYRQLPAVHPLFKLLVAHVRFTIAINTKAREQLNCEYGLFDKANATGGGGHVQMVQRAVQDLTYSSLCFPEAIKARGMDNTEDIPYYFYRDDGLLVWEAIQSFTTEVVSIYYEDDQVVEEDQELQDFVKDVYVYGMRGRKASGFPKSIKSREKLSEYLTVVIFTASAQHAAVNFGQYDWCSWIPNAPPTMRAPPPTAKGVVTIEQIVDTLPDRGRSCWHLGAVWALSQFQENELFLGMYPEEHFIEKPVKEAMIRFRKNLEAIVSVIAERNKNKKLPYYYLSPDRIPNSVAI
The series is described as follows: Inhibitory activity against 5-lipoxygenase of RBL-1 cell line. It counts as cell-based.

For series [4], the system named is Mus musculus. Kind of series: In vivo inhibitory activity against A-23187 ear edema at a dose of 100 ug/ear. It counts as functional. In outline:
as §1

Series [5] concerns Mus musculus. Kind of series: In vivo inhibitory activity against arachidonic acid(AA) ear edema at a dose of 100 ug/ear. Type of series: functional. In outline: as §1
Series [6] concerns the target T2, Cyclooxygenase (Bos taurus, UniProt O62664+O62698).
T2 sequence (O62664 whole entry): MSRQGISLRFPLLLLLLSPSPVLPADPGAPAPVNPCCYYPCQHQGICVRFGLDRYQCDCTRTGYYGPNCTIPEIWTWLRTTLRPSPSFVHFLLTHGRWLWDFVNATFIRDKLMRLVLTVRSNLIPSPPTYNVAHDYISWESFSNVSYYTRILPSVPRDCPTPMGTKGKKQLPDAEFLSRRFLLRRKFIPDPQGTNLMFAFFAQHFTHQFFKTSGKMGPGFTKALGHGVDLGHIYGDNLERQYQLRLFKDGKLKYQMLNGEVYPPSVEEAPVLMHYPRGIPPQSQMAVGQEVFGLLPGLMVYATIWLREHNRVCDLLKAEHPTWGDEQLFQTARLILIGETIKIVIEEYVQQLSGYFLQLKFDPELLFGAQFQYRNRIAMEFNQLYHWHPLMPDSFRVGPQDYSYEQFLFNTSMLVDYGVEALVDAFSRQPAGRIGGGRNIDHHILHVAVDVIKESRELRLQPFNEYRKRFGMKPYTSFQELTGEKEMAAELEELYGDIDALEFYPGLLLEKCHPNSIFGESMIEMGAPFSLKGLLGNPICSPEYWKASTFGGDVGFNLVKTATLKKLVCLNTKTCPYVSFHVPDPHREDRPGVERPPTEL
T2 sequence (O62698 whole entry): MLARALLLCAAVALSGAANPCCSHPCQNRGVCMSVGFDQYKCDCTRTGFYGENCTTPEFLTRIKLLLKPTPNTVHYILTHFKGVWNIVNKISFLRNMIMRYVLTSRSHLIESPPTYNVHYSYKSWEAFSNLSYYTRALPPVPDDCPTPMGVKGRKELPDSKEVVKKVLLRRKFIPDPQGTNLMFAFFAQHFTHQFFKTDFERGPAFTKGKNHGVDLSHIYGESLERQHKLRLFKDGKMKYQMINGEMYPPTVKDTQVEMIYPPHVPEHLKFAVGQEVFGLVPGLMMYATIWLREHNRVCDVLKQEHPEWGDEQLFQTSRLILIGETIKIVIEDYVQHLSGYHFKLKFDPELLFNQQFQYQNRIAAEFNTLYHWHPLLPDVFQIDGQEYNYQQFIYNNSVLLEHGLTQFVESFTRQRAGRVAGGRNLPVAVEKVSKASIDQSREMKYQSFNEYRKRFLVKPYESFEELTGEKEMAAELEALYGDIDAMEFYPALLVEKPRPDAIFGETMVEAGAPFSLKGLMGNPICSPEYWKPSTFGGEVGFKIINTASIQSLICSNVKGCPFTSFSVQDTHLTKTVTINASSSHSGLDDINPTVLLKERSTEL
The series is described as follows: Inhibitory activity against Prostaglandin G/H synthase (bovine seminal vesicles). Type of series: protein assay.

Series [7] concerns Mus musculus. Kind of series: In vivo inhibitory activity against phorbol myristyl acetate (PMA) ear edema at a dose of 100 ug/ear. Type of series: functional. In outline: as §1

In the case of `OC(CCc1ncc[nH]1)(c1ccc(F)cc1)c1ccc(F)cc1`, the Inhibition (commonly how much of the control response was suppressed) in series [1] came out at 52%. Moreover, the log partition coefficient (logP) – broadly, a log measure of how a compound divides between an organic and an aqueous phase – in series [2] was found to be 3.13.
For `OC(CN1CCOCC1)(c1ccc(F)cc1)c1ccc(-c2ccncc2)cc1` (stereo unspecified) the same measures were 41% and 2.82.
For `COc1ccc(C(O)(Cn2ccnc2)c2ccc(-c3ccncc3)cc2)cc1` (stereo unspecified) the same measures were 74% and 3.55.
`OC(Cn1ccnc1)(c1ccc(-c2ccncc2)cc1)c1ccc(F)cc1F` (stereo unspecified) showed an Inhibition in series [1] of 73%. In series [2], this compound had a logP of 2.54.
For `OC(Cn1ccnc1)(c1ccc(-c2ccncc2)cc1)c1ccc(C(F)(F)F)cc1` (stereo unspecified) the same measures were 58% and 3.11.
As for `OCc1ccc(C(O)(Cn2ccnc2)c2ccc(-c3ccncc3)cc2)cc1` (stereo unspecified), the Inhibition in series [1] is 24%. The compound further had a log partition coefficient (logP) in series [2] of 2.4.
For `OC(Cn1ccnc1)(c1ccc(F)cc1)c1ccc(-c2ccccc2)cc1` (stereo unspecified) the same measures were 25% and 4.23.
Taken in the same sequence, the figures for `OC(Cn1ccnc1)(c1cccc(Br)c1)c1ccc(F)cc1F` (stereo unspecified) were 42% and 3.6.
As to `CC(=O)c1ccc(C(O)(Cn2ccnc2)c2ccc(-c3ccncc3)cc2)cc1` (stereo unspecified), the Inhibition in series [1] is given as 78%. In series [2], this compound registered a logP of 2.41.
`COC(=O)c1ccc(C(O)(Cn2ccnc2)c2ccc(-c3ccncc3)cc2)cc1` (stereo unspecified) returned an Inhibition in series [1] of 62%. The lipophilicity (logP) in series [2] was found to be 2.61.
In series [1], `OC(Cn1ccnc1)(c1ccc(Cl)cc1)c1ccc(-c2ccncc2)cc1` (stereo unspecified) returned an Inhibition of 58%. In series [2], the logP was determined as 3.27.
The compound `OC(Cn1cnc2ccccc21)(c1ccc(F)cc1)c1ccc(-c2ccncc2)cc1` (stereo unspecified) yielded an Inhibition in series [1] of 40%. The compound further returned a lipophilicity (logP) in series [2] of 2.06.
For `OC(Cn1ccnc1)(c1ccccc1)c1ccc(Br)cc1` (stereo unspecified) the same measures were 37% and 3.35.
Taken in the same sequence, the figures for `OC(Cn1ccnc1)(c1ccc(F)cc1)c1ccccc1-c1ccncc1` (stereo unspecified) were 86% and 2.51.
`OC(Cn1ccnc1)(c1ccccc1)c1ccc(-c2ccncc2)cc1` (stereo unspecified) displayed an Inhibition in series [1] of 69%. Moreover, in series [2], the lipophilicity (logP) is 2.29.
`OC(Cn1ccnc1)(c1ccc(-c2ccncc2)cc1)c1ccccc1Cl` (stereo unspecified) gave an Inhibition in series [1] of 41%. The compound further yielded a logP in series [2] of 3.37.
For `COc1ccc(C(O)(Cn2ccnc2)c2ccc(Br)cc2)cc1` (stereo unspecified) the same measures were 31% and 4.02.
Taken in the same sequence, the figures for `OC(Cn1ccnc1)(c1ccc(Br)cc1)c1ccccc1Cl` (stereo unspecified) were 26% and 3.87.
With `COc1ccc2c(c1)c(CC(=O)O)c(C)n2C(=O)c1ccc(Cl)cc1` [INDOMETHACIN], in series [3], the IC50 – broadly, the concentration that gives 50% inhibition – is above 25 µM. The Inhibition in series [1] amounted to 10%. The ED50 in series [4] is 254 ug ear-1; in series [5], 902 ug ear-1.
Regarding `OC(Cn1cccn1)(c1ccc(F)cc1)c1ccc(-c2ccncc2)cc1` (stereo unspecified), the Inhibition in series [1] amounted to 28%. Further, the logP in series [2] was determined as 2.14.
In turn, `OC(Cn1ccnc1)(c1ccc(F)cc1)c1ccc(-c2ccccn2)cc1` (stereo unspecified) came in with an Inhibition in series [1] of 63%. The compound further gave a lipophilicity (logP) in series [2] of 3.58.
For `OC(Cn1ccnc1)(c1ccc(-c2ccccc2)cc1)c1ccc(-c2ccncc2)cc1` (stereo unspecified) the same measures were 49% and 3.86.
On to `COc1c(OC)c(OC(C)=O)c2cc(Cl)ccc2c1OC(C)=O` [LONAPALENE], for which the IC50 was 0.74 µM in series [3] and above 750 µM in series [6]. In addition, the Inhibition in series [1] is listed as 15%. Moreover, the ED50 in series [4] is recorded as 32 ug ear-1; in series [5], 103 ug ear-1.
On to `OC(Cn1cccc1)(c1ccc(F)cc1)c1ccc(-c2ccncc2)cc1` (stereo unspecified), for which the Inhibition in series [1] is recorded as 58%. Moreover, in series [2], the logP is 2.35.
For `OC(Cn1ccnc1)(c1ccc(-c2cccnc2)cc1)c1ccc(F)cc1F` (stereo unspecified) the same measures were 52% and 3.31.
For `OC(Cn1ccnc1)(c1ccc(Br)cc1)c1ccc(F)cc1F` (stereo unspecified) the same measures were 22% and 3.44.
`O=Cc1ccc(C(O)(Cn2ccnc2)c2ccc(-c3ccncc3)cc2)cc1` (stereo unspecified) displayed an Inhibition in series [1] of 67%. Also, in series [2], the logP was 2.38.
`Cc1ccc(C(O)(Cn2ccnc2)c2ccc(Br)cc2)cc1` (stereo unspecified): the Inhibition in series [1] is listed as 18%. Also, the logP in series [2] came out at 3.55.
Taken in the same sequence, the figures for `OC(Cn1ccnc1)(c1ccc(F)cc1)c1ccc(F)cc1` were 50% and 2.95.
For `OC(Cn1cncn1)(c1ccc(F)cc1)c1ccc(-c2ccncc2)cc1` (stereo unspecified) the same measures were 53% and 1.67.
Taken in the same sequence, the figures for `CN(C)c1ccc(C(O)(Cn2ccnc2)c2ccc(-c3ccncc3)cc2)cc1` (stereo unspecified) were 34% and 3.29.
In series [1], `OC(Cn1ccnc1)(c1ccc(F)cc1)c1cccc(-c2ccncc2)c1` (stereo unspecified) registered an Inhibition of 74%. Further, in series [2], the logP was determined as 2.91.
For `OC(Cn1ccnc1)(c1ccc(F)cc1)c1ccc(Br)cc1` (stereo unspecified) the same measures were 29% and 3.42.
For `OC(Cn1ccnc1)(c1ccc(-c2ccccn2)cc1)c1ccc(F)cc1F` (stereo unspecified) the same measures were 51% and 3.65.
In series [1], `COC(C)(OC)c1ccc(C(O)(Cn2ccnc2)c2ccc(-c3ccncc3)cc2)cc1` (stereo unspecified) yielded an Inhibition of 61%. This compound returned a logP in series [2] of 3.45.
Taken in the same sequence, the figures for `OC(Cn1ccnc1)(c1ccc(F)cc1)c1cccc(-c2ccccn2)c1` (stereo unspecified) were 61% and 3.34.
In turn, `OC(CN1CCCC1)(c1ccc(F)cc1)c1ccc(-c2ccncc2)cc1` (stereo unspecified) displayed an Inhibition in series [1] of 24%. In series [2], this compound yielded a lipophilicity (logP) of 3.84.
On to `OC(Cn1ccnc1)(c1ccc(F)cc1)c1cccc(-c2cccnc2)c1` (stereo unspecified), for which the Inhibition in series [1] is listed as 64%. Moreover, the lipophilicity (logP) in series [2] was 3.22.
With `Oc1c(Cc2ccccc2)ccc2ccccc12`, the results for the ED50 in series [7], in series [4] and in series [5] were 764 ug ear-1, 5 ug ear-1 and 7 ug ear-1, respectively. Moreover, the half-inhibitory concentration (IC50) in series [6] is above 750 µM.
In the case of `Oc1ccc(C(O)(Cn2ccnc2)c2ccc(-c3ccncc3)cc2)cc1` (stereo unspecified), the Inhibition in series [1] is listed as 37%. The same compound displayed a logP in series [2] of 2.49.
For `OC(Cn1ccnc1)(c1ccc(F)cc1)c1ccccc1-c1cccnc1` (stereo unspecified) the same measures were 62% and 3.26.
Compound `OC(Cn1ccnc1)(c1ccc(F)cc1)c1cccc(Br)c1` (stereo unspecified) registered an Inhibition in series [1] of 38%. Further, in series [2], the lipophilicity (logP) stood at 3.3.
